Molecular target: T1, M-phase inducer phosphatase 1 (Homo sapiens, UniProt P30304)
T1 sequence (P30304 whole entry): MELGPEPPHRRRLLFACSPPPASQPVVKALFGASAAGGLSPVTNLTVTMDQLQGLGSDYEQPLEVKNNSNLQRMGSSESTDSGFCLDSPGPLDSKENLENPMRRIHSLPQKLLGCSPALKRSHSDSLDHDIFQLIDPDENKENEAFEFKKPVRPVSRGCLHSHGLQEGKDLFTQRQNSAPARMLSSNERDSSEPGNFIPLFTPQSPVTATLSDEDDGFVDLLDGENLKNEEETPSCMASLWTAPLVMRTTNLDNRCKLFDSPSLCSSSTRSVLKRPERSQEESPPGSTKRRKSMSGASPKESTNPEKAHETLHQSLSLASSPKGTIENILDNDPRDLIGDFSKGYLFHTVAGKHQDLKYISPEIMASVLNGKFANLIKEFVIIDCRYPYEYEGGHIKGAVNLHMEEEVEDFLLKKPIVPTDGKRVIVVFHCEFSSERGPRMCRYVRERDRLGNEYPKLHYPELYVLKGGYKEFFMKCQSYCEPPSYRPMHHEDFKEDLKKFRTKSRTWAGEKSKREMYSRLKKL
Experiment: Inhibition of human Cdc25A phosphatase activity
Outline: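 Recombinant human Cdc25A catalytic domain; phosphatase activity measured by dephosphorylation of 40 μM O-methylfluorescein monophosphate in 50 mM Tris–HCl pH 8.0, 100 mM NaCl, 1 mM dithiothreitol. IC50 taken as mean of two–five experiments, with standard deviation reported.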

IC50 [µM]	Compound
8	CCCCCCCCCCCCn1cc(CC(=O)O)c2ccccc21
33	CCCCCCCCCCCCN1C(=O)/C(=N/O)c2ccccc21
12	CC(C)CCC[C@@H](C)[C@H]1CCC2/C(=C/C(=O)O)CCC[C@@]21C (stereo not given in full)
13	CCCCCCCCCCN1C(=O)/C(=C/C(=O)O)c2ccccc21
15	CCCCCCCCCCCCN1C(=O)C(=O)c2ccccc21
2.6	CCCCCCCCCCCCN1C(=O)/C(=C/C(=O)O)c2ccccc21
> 100	CCOCCOCCOCCN1C(=O)/C(=C/C(=O)O)c2ccccc21
78	CCCCCCCCN1C(=O)/C(=C/C(=O)O)c2ccccc21
2.3	CCCCCCCCCCCCCCN1C(=O)/C(=C/C(=O)O)c2ccccc21
39	CCCCCCCCN1C(=O)/C(=C\C(=O)O)c2ccccc21
> 100	O=C(O)/C=C1/C(=O)N(CCCc2ccccc2)c2ccccc21
2.9	CCCCCCCCCCCCN1C(=O)/C(=C\C(=O)O)c2ccccc21
> 100	CCCCCCN1C(=O)/C(=C\C(=O)O)c2ccccc21
> 100	CCCCCCN1C(=O)/C(=C/C(=O)O)c2ccccc21
50	CCCCCCCCCCCCN1C(=O)C(CC(=O)O)c2ccccc21 (stereo not given)
1.9	CCCCCCCCCCCCCCCCN1C(=O)/C(=C/C(=O)O)c2ccccc21
1.6	CCCCCCCCCCCCCCCCN1C(=O)/C(=C\C(=O)O)c2ccccc21
37	CCCCCCCCCCCCN1C(=O)/C(=C/C(=O)OC)c2ccccc21
1.7	CCCCCCCCCCCCCCN1C(=O)/C(=C\C(=O)O)c2ccccc21
12	CCCCCCCCCCN1C(=O)/C(=C\C(=O)O)c2ccccc21

From ChEMBL document CHEMBL1150314, “Design and synthesis of N-alkyl oxindolylidene acetic acids as a new class of potent Cdc25A inhibitors” (Bioorg Med Chem Lett, 2008)
